# b-catenin transl = modulators of beta-catenin nuclear translocation. HeLa beta-catenin nuclear translocation, immunofluorescence imaging. nuclear translocation activity, % at 5 µM. 190,000 tested, 0.3% active. AID 1665;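 active = nuclear translocation activity above 50% at 5 µM, with a well cell count of 50 or more; inconclusive = wells under 50 cells across six images, flagged as toxic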;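 also: per-cell ratio of nuclear to cytoplasmic median beta-catenin stain intensity; plate controls were DMSO negative control for no effect and GSK-3 inhibitor IX positive control for full effect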
#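 Test system: human HeLa cell line; Doses: 5 µM primary, 0.02–20 µM confirmation; Incubation: 24 h compound exposure, 37°C; Detection: beta-catenin immunofluorescence imaging with DAPI; Read-out: beta-catenin nuclear/cytoplasmic ratio, % activation.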
# BaF3 parental = parental Ba/F3 viability inhibition as JAK2V617F counter-screen; CellTiter-Glo ATP luminescence; inhibition, % at 5.6 µM; 220,000 tested, 1.1% active;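 active = inhibition above a per-campaign cutoff, the mean inhibition of all tested compounds plus 3 SD, cut at about 27% in these data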;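 also: 0% = DMSO wells and 100% = JAK Inhibitor I control wells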
# IEC-6 cytotox = kills IEC-6 intestinal cells in KLF5 counter-screen | AID 1825 | inhibition, % at 5 µM | 290,000 tested, 0.78% active | IEC-6 cytotoxicity, luminescence viability;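 also: 0% = plate median of test compound wells and 100% = cytotoxic reference compound wells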
# Ba/F3 V617F tox = reduce viability of Ba/F3 cells dependent on JAK2V617F | Ba/F3 EpoR-JAK2V617F viability, ATP luminescence | inhibition, % at 5.6 µM | 220,000 tested, 1.1% active | AID 1446;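 active = inhibition above the campaign mean plus 3 SD over all tested compounds, cut at about 24% in these data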;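 also: cytokine-independent growth of Ba/F3 cells driven by EpoR plus mutant JAK2; 0% = DMSO-treated cells and 100% = JAK inhibitor I control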
# APP 5UTR inh = APP translation inhibition. SH-SY5Y APP 5'UTR-luciferase reporter, luminescence. inhibition, % at 2 µM. 190,000 tested, 0.82% active;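 active = inhibition above a set limit, derived from the sample mean plus 3 SD, cut at about 45% in these data; inconclusive = one replicate passes the limit while the other fails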
# MT stabilizer = microtubule stabilizers in HeLa cells; % tubulin-high responders, % at 10 µM; HeLa tubulin immunostaining HCS, 24 h; share of cells brighter than vehicle mean+2SD; 200,000 tested, 0.83% active;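 active = plate Z-score above 3 for both tubulin-high and condensed-nucleus cell shares, with cell loss under 80%, at 10 µM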;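 also: anti alpha tubulin signal scored within the nucleus-defined area of each cell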
# BaF3 tox 2 = reduces parental Ba/F3 viability, JAK2V617F counter-screen. inhibition, % at 5.6 µM. shares compounds with Ba/F3 V617F tox. CellTiter-Glo luminescence; cells kept alive by added IL-3. 580 tested, 31% active;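 active = cell growth inhibition above the hit limit set in the earlier mutant JAK2 cell screen, cut at about 27% in these data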;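 also: plate controls were DMSO-treated cells for no effect and JAK Inhibitor I control wells for full effect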
# JAK2V617F conf = Ba/F3 EpoR-JAK2V617F viability loss, confirmation; inhibition, % at 5.6 µM; shares compounds with Ba/F3 V617F tox; AID 1521; CellTiter-Glo luminescence; 580 tested, 66% active;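 active = mean inhibition above the hit cutoff derived in the earlier primary screen, cut at about 25% in these data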;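 also: 0% = DMSO-treated cells and 100% = JAK inhibitor I control wells; higher means lower luminescence from reduced cell ATP and viability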
# IEC-6 cytotox cf = IEC-6 cytotoxicity, confirmation assay; IEC-6 rat intestinal epithelial viability, luminescence; shares compounds with IEC-6 cytotox; 1,900 tested, 63% active; inhibition, % at 5 µM; AID 1907;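 also: 0% = vehicle and 100% = reference cytotoxic drug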
# * hit, by the source's call; u = inconclusive; x = no result shown. Most compounds without a hit are left out; they make up all but 2.2% or so of the library. Rule as the data show it, unless noted: active = inhibition above about 22%; inactive = the rest.
SMILES,b-catenin transl,BaF3 parental,IEC-6 cytotox,Ba/F3 V617F tox,APP 5UTR inh,MT stabilizer,BaF3 tox 2,JAK2V617F conf,IEC-6 cytotox cf
COc1ccc(C(=O)NCc2nnc(SCC(=O)Nc3nc4ccccc4s3)o2)cc1,-7,6,64*,3,3,1,x,x,-7
CCOc1ccc(C(=O)n2cc(C(=O)OC)c3ccccc32)cc1,x,x,11,x,x,x,x,x,x
COc1ccc(C(NC(C)=O)c2ccc3cccnc3c2O)c(OC)c1 (centres undefined),-3,x,x,x,x,x,x,x,x
COc1cc2c3c(c1)C(C)=CC(C)(C)N3C(=O)C2=O,0,-1,87*,-7,30,4,x,x,44*
CCOC(=O)c1nc(NNC(=O)c2ccc([N+](=O)[O-])cc2)sc1C,x,x,38*,x,x,x,x,x,21
COc1ccc(OCCCC(=O)Nc2cccc(C(C)=O)c2)cc1,0,-1,89*,73*,7,4,-6,-4,-10
COC(=O)c1cc(S(=O)(=O)NCCN2CCOCC2)cn1C,x,x,1,x,x,x,x,x,x
Cc1c(Nc2cc(N3CCOCC3)c3nonc3c2[N+](=O)[O-])c(=O)n(-c2ccccc2)n1C,1,-1,-4,-2,4,3,x,x,x
O=C(CCl)N=c1sccn1Cc1cccc2ccccc12,0,5,92*,102*,13,3,24,99*,17
COc1ccccc1CC(=O)O/N=C(\N)Cc1cccc2ccccc12,4,8,6,34*,9,2,-6,-5,x
FC(F)Sc1ccc(NC2=NCCCCC2)cc1,x,x,5,x,x,x,x,x,x
Cc1ccc(S(=O)(=O)Nc2ncccn2)cc1,x,x,3,x,x,x,x,x,x
O=c1c2ccccc2ncn1-c1ccc([N+](=O)[O-])cc1Cl,x,x,-4,x,x,x,x,x,x
C/C(=N\N=C(N)N)c1cc(Cl)ccc1Cl,0,8,31*,44*,-26,3,-4,23,7
COc1ccc(C2=NN(C(=O)c3cccs3)C(O)(C(F)(F)F)C2)cc1 (centres undefined),-1,3,54*,-1,24,2,x,x,41*
Cc1cc(C)nc(-n2nc(C)cc2NC(=O)c2cccc(S(=O)(=O)N(C)C)c2)n1,-7,x,x,x,x,x,x,x,x
CSCCC1NC(=S)N(Cc2ccccc2)C1=O (centres undefined),x,x,-4,x,x,x,x,x,x
Cc1ccc(NC(=O)c2cccc3cccnc23)cc1,x,x,4,x,x,x,x,x,x
COc1ccccc1C(=O)Nc1nc2ccccc2s1,x,x,29*,x,x,x,x,x,28*
O=C(NC1CCCc2ccccc21)c1n[nH]c(=O)c2ccccc12 (centres undefined),-1,-7,23*,24*,15,1,9,42*,34*
Cc1cc(SCC(=O)Nc2cccc(S(=O)(=O)NC3=NCCCCC3)c2)c(C)cc1Br,-3,1,1,26*,-14,2,1,31*,x
CCN(CC)CCn1c(=N)n(CC(O)COc2cccc(C)c2)c2ccccc21 (centres undefined),-1,12,0,13,0,3,x,x,x
O=C(NC(=S)NC1CC1)c1cccnc1,2,5,-3,5,1,2,x,x,x
O=C(CN(C(=O)CCC(=O)Nc1nccs1)c1ccc2c(c1)OCO2)NCc1ccccc1,x,x,1,x,x,x,x,x,x
NC(=O)c1cc2c3ccccc3ccn2c1-c1ccccc1,102*,-5,38*,70*,x,x,63*,95*,61*
SMILES,b-catenin transl,BaF3 parental,IEC-6 cytotox,Ba/F3 V617F tox,APP 5UTR inh,MT stabilizer,BaF3 tox 2,JAK2V617F conf,IEC-6 cytotox cf
CCCOc1ccc(C(=O)Nc2ccc(N3CCN(C(=O)c4ccco4)CC3)cc2)cc1,x,x,-7,x,x,x,x,x,x
COc1cc(C(=O)Nc2ccc(NC(=O)C3CC3)nc2)cc(OC)c1OC,0,8,95*,0,-2,5,x,x,10
CCOC(=O)C1CCN(C(=O)CCCn2nc(CC)n3c(cc4occc43)c2=O)CC1,x,x,3,x,x,x,x,x,x
COC(=O)COc1cccc2c(=O)n(CC(=O)NCc3ccc(F)cc3)ccc12,-2,8,5,74*,73*,20*,21,86*,x
N=c1c2c(n(Cc3ccc([N+](=O)[O-])cc3)c3c1CCC3)CCCC2,1,10,-5,0,-7,2,x,x,x
COc1ccc(NC(=O)CSCC(=O)Nc2cc(Cl)ccc2N2CCCC2)cc1,x,x,-7,x,x,x,x,x,x
CS(=O)(=O)Cc1cccc(C(=O)NC2CCSc3ccccc32)c1 (centres undefined),x,x,4,x,x,x,x,x,x
Cc1ccc(S(=O)(=O)N2CCC(C(=O)N[C@@H](C)C(=O)Nc3ccc4c(c3)OCO4)CC2)cc1,-1,7,2,43*,x,2,0,6,x
Cn1c(=NC(=O)CCl)sc2ccccc21,0,2,0,13,25,3,x,x,x
Cc1cc2[nH]c3c(c[n+](C)c4ccccc34)c2cc1C,u,4,65*,33*,83*,19,15,92*,55*
Cc1ccc(S(=O)(=O)Nc2cccc3cccnc23)c([N+](=O)[O-])c1,x,x,66*,x,x,x,x,x,47*
COc1ccc(C(=O)NC2CCCc3ccccc32)cc1[N+](=O)[O-] (centres undefined),x,x,36*,x,x,x,x,x,7
COCCNC(=S)NC(=O)c1ccc(C(C)(C)C)cc1,4,11,4,1,-10,1,x,x,x
O=c1oc(-c2ccccc2)cc(Cl)c1Cl,x,x,31*,x,x,x,x,x,21
Cc1cc(C)cc(CN2C(=O)NC3(CCCCCC3)C2=O)c1,x,x,-2,x,x,x,x,x,x
Cn1c(CNC(=O)c2ccc3c(c2)OCO3)nnc1SCC(=O)Nc1ccc(F)cc1F,x,x,-5,x,x,x,x,x,x
CC1CC(C)(C)Nc2ccc(N=O)cc21 (centres undefined),0,93*,24*,97*,65*,11,x,x,21
N#Cc1ncc(-c2ccc3c(c2)OCCOCCOCCOCCOCCO3)nc1C#N,1,-3,32*,34*,21,2,-3,43*,12
BrC(=C\c1ccccc1)/C=N/n1cnnc1,0,-11,75*,65*,79*,5,55*,96*,26*
COC(=O)/C=C/S(=O)(=O)c1ccc(NC(C)=O)cc1,-6,19,27*,26*,83*,1,12,12,0

# Compound activity from PubChem.
